Measured values as given in ChEMBL document CHEMBL1145048, “Functionalized glycomers as growth inhibitors and inducers of apoptosis in human glioblastoma cells” (J Med Chem, 2003).

Columns and labels:
[1] = Glycomer activity determined as growth inhibition of human glioblastoma LNZ308 cells; format: functional, cell-based
Procedure, shortened: (§1)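 Cells grown 24 h with FCS, then 24 h without FCS, then exposed to glycomers at increasing concentrations in serum-free medium for 24 h. MTT at 0.2 mg/mL was added for the last 2 h, formazan was dissolved in 0.1 N HCl/2-propanol and read at 540 nm. Growth inhibition = treated/control MTT reduction. IC50 is the concentration giving 50% inhibition from dose–response curves. Triplicate, mean ± SD.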

[2] = Glycomer activity determined as growth inhibition of human glioblastoma LN18 cells; format: functional, cell-based; procedure, shortened: as §1
[3] = Apoptosis index was determined against human glioblastoma LN18 cells at concentration of 25 uM after total exposure time of 24 hours; format: functional, cell-based
Procedure, shortened: (§2)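 Cells seeded to half confluence in DMEM-10% FCS for 24 h, then held 24 h without FCS before glycomer addition in serum-free medium. At the end of the incubation, histone-associated DNA fragments (mono- and oligonucleosomes) in still-adherent cells were measured by photometric ELISA (absorbance 405 nm). Apoptosis index = absorbance of treated / untreated wells, untreated set at 1.00. Done in triplicate.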

[4] = Apoptosis index was determined against human glioblastoma LN18 cells at 25 uM after total exposure time of 24 hours; format: functional; procedure, shortened: as §2
[5] = Apoptosis index was determined against human glioblastoma LNZ308 cells at 25 uM after total exposure time of 24 hours; format: functional; procedure, shortened: as §2
[6] = Apoptosis index was determined against human glioblastoma LNZ308 cells at concentration of 25 uM after total exposure time of 24 hours; format: functional, cell-based; procedure, shortened: as §2

For `C=CCO[C@H]1[C@H](O)[C@H](COS(=O)(=O)c2cccc(C(F)(F)F)c2)O[C@H](Oc2ccc(I)cc2)[C@@H]1OC(=O)CCC`, which IC50 ([1]; Homo sapiens, LNZ308) is on record?
Its IC50 is 42 µM.

What about the IC50 ([2]; Homo sapiens, LN-18) of the same compound?
Its IC50 is 25 µM.

What does the source list for `C=CCO[C@H]1[C@H](O)[C@H](COS(=O)(=O)c2cccc(C(F)(F)F)c2)O[C@@H](Oc2ccc(I)cc2)[C@H]1OC(=O)CCc1ccccc1`?
IC50 ([1]; Homo sapiens, LNZ308): > 50 µM; IC50 ([2]; Homo sapiens, LN-18): > 50 µM

With `CCCO[C@H]1[C@H](O)[C@H](COCc2ccccc2)O[C@@H](Oc2ccc(OC)cc2)[C@H]1OC(C)=O` as the compound, how does the IC50 ([1]; Homo sapiens, LNZ308) read?
Its IC50 is greater than 50 µM.

And the IC50 ([2]; Homo sapiens, LN-18)?
Its IC50 is greater than 50 µM.

With `C=CCO[C@@H]1[C@H](O)[C@H](Oc2ccc(Br)cc2)O[C@@H](COCc2ccccc2)[C@H]1O` as the compound, how does the IC50 ([1]; Homo sapiens, LNZ308) read?
The IC50 was greater than 50 µM.

What about the IC50 ([2]; Homo sapiens, LN-18) of the same compound?
Its IC50 is greater than 50 µM.

What about the Apoptosis index [3] of the same compound?
Its Apoptosis index is 1.19.

Which IC50 ([1]; Homo sapiens, LNZ308) does the source give for `C=CCO[C@H]1[C@H](O)[C@H](COS(=O)(=O)c2cccc(C(F)(F)F)c2)O[C@@H](Oc2ccc(I)cc2)[C@H]1OC(=O)C(C)C` here?
Its IC50 is 8.5 µM.

And the Apoptosis index [4]?
Its Apoptosis index is 1.1.

What about the IC50 ([2]; Homo sapiens, LN-18) of the same compound?
The IC50 was 12.5 µM.

What about the Apoptosis index [5] of the same compound?
Its Apoptosis index is 1.09.

Which IC50 ([1]; Homo sapiens, LNZ308) does the source give for `C=CCO[C@@H]1[C@H](OC(=O)CC)[C@H](Oc2ccc(I)cc2)O[C@@H](COS(=O)(=O)c2cccc(C(F)(F)F)c2)[C@H]1OCc1ccc(OC)cc1` here?
The IC50 was greater than 50 µM.

And the IC50 ([2]; Homo sapiens, LN-18)?
The IC50 was greater than 50 µM.

For `CCCC(=O)O[C@@H]1[C@H](Oc2ccc(I)cc2)O[C@@H](COS(=O)(=O)c2cccc(C(F)(F)F)c2)[C@@H](O)[C@@H]1OC`, which IC50 ([1]; Homo sapiens, LNZ308) is on record?
Its IC50 is 22 µM.

What about the IC50 ([2]; Homo sapiens, LN-18) of the same compound?
The IC50 was 26 µM.

Which IC50 ([1]; Homo sapiens, LNZ308) does the source give for `C=CCO[C@H]1[C@H](O)[C@H](COCc2ccccc2)O[C@@H](Oc2ccc(I)cc2)[C@H]1OC(=O)C(C)C` here?
The IC50 was greater than 50 µM.

And the IC50 ([2]; Homo sapiens, LN-18)?
Its IC50 is greater than 50 µM.

What does the source list for `C=CCOC1C(O)C(CNS(=O)(=O)c2cccc(C(F)(F)F)c2)OC(Oc2ccc(I)cc2)C1OC(=O)CCC` (stereo in doubt; 17a)?
IC50 ([1]; lnz308): 26 µM; IC50 ([2]; ln18): 25 µM

With `C=CCO[C@H]1[C@H](O)[C@H](COCc2ccccc2)O[C@@H](Oc2ccc(I)cc2)[C@H]1OC(=O)CCC` as the compound, how does the IC50 ([1]; Homo sapiens, LNZ308) read?
The IC50 was 11.5 µM.

What about the IC50 ([2]; Homo sapiens, LN-18) of the same compound?
The IC50 was 7.5 µM.

What about the Apoptosis index [6] of the same compound?
The Apoptosis index was 2.27.

And the Apoptosis index [3]?
The Apoptosis index was 1.6.

For `CCCC(=O)O[C@@H]1[C@H](Oc2ccc(I)cc2)O[C@@H](COCc2ccccc2)[C@@H](O)[C@@H]1OC`, which IC50 ([1]; Homo sapiens, LNZ308) is on record?
The IC50 was greater than 50 µM.

What about the IC50 ([2]; Homo sapiens, LN-18) of the same compound?
The IC50 was greater than 50 µM.

With `CCCO[C@H]1[C@H](O)[C@H](COS(=O)(=O)c2cccc(C(F)(F)F)c2)O[C@@H](Oc2ccccc2)[C@H]1OC(=O)CCC` as the compound, how does the IC50 ([1]; Homo sapiens, LNZ308) read?
Its IC50 is greater than 50 µM.

And the IC50 ([2]; Homo sapiens, LN-18)?
Its IC50 is greater than 50 µM.

What does the source list for `C=CCO[C@H]1[C@H](O)[C@H](COS(=O)(=O)c2cccc(C(F)(F)F)c2)O[C@@H](Oc2ccc(I)cc2)[C@H]1OC(=O)CCC` (stereo in doubt; 8c)?
IC50 ([1]; lnz308): 41 µM; IC50 ([2]; ln18): 43 µM

What does the source list for `C=CCO[C@H]1[C@H](O)[C@H](COS(=O)(=O)c2cccc(C(F)(F)F)c2)O[C@@H](Oc2ccc(Br)cc2)[C@H]1OC(=O)CCC`?
IC50 ([1]; Homo sapiens, LNZ308): > 50 µM; IC50 ([2]; Homo sapiens, LN-18): > 50 µM

For `C=CCOC1C(O)C(CNS(=O)(=O)c2cccc(C(F)(F)F)c2)OC(Oc2ccc(I)cc2)C1OC(=O)C(C)C` (configuration not stated), which IC50 ([1]; Homo sapiens, LNZ308) is on record?
The IC50 was 7.5 µM.

What about the IC50 ([2]; Homo sapiens, LN-18) of the same compound?
Its IC50 is 12.5 µM.

With `C=CCO[C@H]1[C@@H](O)[C@H](COCc2ccccc2)O[C@@H](Oc2ccc(I)cc2)[C@H]1OC(=O)CCC` as the compound, how does the IC50 ([1]; Homo sapiens, LNZ308) read?
The IC50 was 37 µM.

And the IC50 ([2]; Homo sapiens, LN-18)?
The IC50 was 20 µM.
